Laboratory results taken from ChEMBL document CHEMBL1146826, “A novel Pd-catalyzed cyclization reaction of ureas for the synthesis of dihydroquinazolinone p38 kinase inhibitors” (Bioorg Med Chem Lett, 2004).

Columns and labels:
[1] = target: Mitogen-activated protein kinase 14 (Mus musculus, UniProt P47811); test: Inhibition of murine Mitogen-activated protein kinase p38 alpha
Summary of the method: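 Phosphorylated His-tagged murine p38α MAP kinase (10 ng/well) assayed with immobilized GST-ATF-2 as substrate.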

PBMC = test: Effect on LPS stimulated TNF-alpha release from hPBMCs; type: functional, cell-based; conditions: Homo sapiens
Summary of the method: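 Human peripheral blood mononuclear cells incubated with inhibitor, then stimulated with LPS/IFNγ for 3 h; TNFα in supernatants quantified by ELISA.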

Mus musculus = test: Compound was tested for the inhibition of TNF-alpha release after LPS stimulation in mice at a dose of 30 mg/kg, po; type: functional
Summary of the method: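 Mice given compound orally at 30 mg/kg; 1 h after dosing, LPS (20 mg/kg) injected iv. One hour later blood collected and TNFα measured by mouse-specific ELISA.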

Sequence of Mitogen-activated protein kinase 14 (P47811 whole entry): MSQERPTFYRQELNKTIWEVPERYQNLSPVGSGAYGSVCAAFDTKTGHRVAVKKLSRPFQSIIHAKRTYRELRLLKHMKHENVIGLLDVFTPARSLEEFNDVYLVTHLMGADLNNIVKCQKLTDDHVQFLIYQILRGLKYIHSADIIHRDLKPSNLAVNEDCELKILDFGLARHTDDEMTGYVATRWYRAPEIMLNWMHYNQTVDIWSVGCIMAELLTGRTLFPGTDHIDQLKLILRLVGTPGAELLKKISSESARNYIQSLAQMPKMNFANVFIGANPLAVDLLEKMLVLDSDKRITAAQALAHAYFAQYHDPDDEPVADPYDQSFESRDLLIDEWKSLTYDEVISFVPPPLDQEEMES

| Compound | IC50 [1] [nM] | IC50 (PBMC) [nM] | inhibition in vivo at 30 mg/kg (Mus musculus) [%] |
| --- | --- | --- | --- |
| O=C1NCc2cc(Nc3ccc(F)cc3F)ccc2N1c1c(Cl)cccc1Cl | 380 | 290 | – |
| Cc1ccc(S(=O)(=O)Nc2ccc3c(c2)CNC(=O)N3c2c(Cl)cccc2Cl)cc1 | 1800 | > 10000 | – |
| CN(c1ccc2c(c1)CNC(=O)N2c1c(Cl)cccc1Cl)S(=O)(=O)c1cc(Cl)ccc1Cl | 780 | 1200 | – |
| O=C1NCc2cc(Sc3ccc(F)cc3F)ccc2N1c1c(Cl)cccc1Cl | 470 | 960 | – |
| O=C(Nc1ccc2c(c1)CNC(=O)N2c1c(Cl)cccc1Cl)c1ccccc1 | 8500 | 10000 | – |
| O=C1NCc2cc(NS(=O)(=O)c3ccccc3)ccc2N1c1c(Cl)cccc1Cl | 53 | 140 | – |
| O=C1NCc2cc(NCc3ccccc3)ccc2N1c1c(Cl)cccc1Cl | 150 | 1200 | – |
| O=C1NCc2ccccc2N1c1c(Cl)cccc1Cl | 11800 | – | – |
| COc1cc2c(-c3ccccc3)nc(=O)n(C(C)C)c2cc1N1CCOCC1 | 14000 | – | – |
| Cc1cc(OCCCN2CCOCC2)cc(C)c1N1C(=O)NCc2cc(NS(=O)(=O)c3ccc(F)c(Cl)c3)ccc21 | – | – | 42 |

Continued, in another order:

| IC50 [1] [nM] | Compound | IC50 (PBMC) [nM] | inhibition in vivo at 30 mg/kg (Mus musculus) [%] |
| --- | --- | --- | --- |
| 180 | O=C1NCc2cc(NS(=O)(=O)c3ccccc3Cl)ccc2N1c1c(Cl)cccc1Cl | 510 | – |
| 34 | O=C1NCc2cc(NS(=O)(=O)c3ccc(F)c(Cl)c3)ccc2N1c1c(Cl)cccc1Cl | 84 | – |
| 570 | O=C1NCc2cc(NS(=O)(=O)c3cc(Cl)ccc3O)ccc2N1c1c(Cl)cccc1Cl | – | – |
| 100 | O=C1NCc2cc(NS(=O)(=O)c3cc(Cl)ccc3Cl)ccc2N1c1c(Cl)cccc1Cl | 390 | – |
